ChEMBL document CHEMBL3397044, “Discovery and in vitro and in vivo profiles of N-ethyl-N-[2-[3-(5-fluoro-2-pyridinyl)-1H-pyrazol-1-yl]ethyl]-2-(2H-1,2,3-triazol-2-yl)-benzamide as a novel class of dual orexin receptor antagonist” (Bioorg Med Chem, 2015)
In brackets after ≈: the same amount, converted by molar mass. Activity calls are given as the source filed them. The rule behind the calls is not given here.

Experiments:
[1] = system: Rattus norvegicus; test: Sleep promoting effect in free moving Wistar rat with chronically implanted electrodes assessed as increase in duration of REM sleep at 10 and 30 mg/kg, ip after 2 hrs by polysomnogram recordings method; type: functional, organism-based; parameters: dose 30 mg/kg
Outline: (§1)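 Male Wistar rats, 10 weeks old, implanted under pentobarbital with frontal and parietal EEG screw electrodes plus EMG. Recovered ≥7 days, then singly housed and acclimated, tethered and freely moving. Dosed ip between 18:50 and 19:00, before lights-off. EEG filtered 0.16–30 Hz, EMG 5.3–1000 Hz, scored in 8-s epochs. Sleep latency = first 15 consecutive sleep epochs. Analysed over 2 h; n = 8–10; Dunnett or Steel tests.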

[2] = target: T1, Orexin/Hypocretin receptor type 1 (Rattus norvegicus) (UniProt P56718); test: Antagonist activity against rat OX1 receptor assessed as reduction in [Ala6,12]orexin-A-induced intracellular Ca2+ mobilization incubated for 30 mins by Fluo-4 AM dye based fluorescence assay; type: functional, cell-based
T1 sequence (whole entry): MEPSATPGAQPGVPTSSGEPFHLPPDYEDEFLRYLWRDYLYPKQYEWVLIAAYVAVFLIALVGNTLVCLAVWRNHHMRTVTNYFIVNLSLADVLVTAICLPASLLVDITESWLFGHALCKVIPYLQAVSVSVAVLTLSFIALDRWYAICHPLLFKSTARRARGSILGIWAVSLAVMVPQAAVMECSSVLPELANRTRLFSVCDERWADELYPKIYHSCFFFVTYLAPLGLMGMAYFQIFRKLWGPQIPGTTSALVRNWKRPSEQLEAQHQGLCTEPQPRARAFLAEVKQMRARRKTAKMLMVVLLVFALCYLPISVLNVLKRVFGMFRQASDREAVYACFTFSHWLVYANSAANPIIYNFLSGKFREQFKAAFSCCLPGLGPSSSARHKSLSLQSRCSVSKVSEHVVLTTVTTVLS
Outline: (§2)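 Cells seeded at 2.4 × 10⁴/well and cultured for 18 h. Compound added for 30 min at room temperature. Peak fluorescence minus basal was normalised to the maximal [Ala6,12]orexin-A response. Kb = IC50/(1+[L]/EC50). At least three independent runs in duplicate; mean ± SE.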

[3] = system: Rattus norvegicus; test: Sleep promoting effect in free moving Wistar rat with chronically implanted electrodes assessed as reduction in latency until total sleep at 3 to 30 mg/kg, ip by polysomnogram recordings method; type: functional, organism-based; outline: as §1
[4] = Clearance in dog at 0.5 mg/kg, iv; type: ADME, organism-based, Canis lupus familiaris; parameters: dose 0.5 mg/kg, route intravenous; settings: in vivo
Outline: (§3)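 Male dogs given 0.5 mg/kg iv (n = 3). Vd and CL derived from the iv profile. T1/2 = ln2·Vd/CL.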

[5] = system: Ribosyldihydronicotinamide dehydrogenase (NQO2) (Homo sapiens); test: Binding affinity to MT3 receptor (unknown origin) at 10 uM
[6] = Drug metabolism in dog liver microsomes at 5 uM after 15 mins; type: ADME, Canis lupus familiaris; settings: read-out: Drug metabolism
Outline: (§4)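 Liver microsomes at 1 mg protein/mL with 5 µM compound, incubated 15 min. Value reported as percentage of compound metabolized.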

[7] = system: Rattus norvegicus; test: Sleep promoting effect in ip dosed free moving Wistar rat with chronically implanted electrodes assessed as by polysomnogram recordings method; settings: read-out: MED
[8] = Drug metabolism in rat liver microsomes at 5 uM after 15 mins; type: ADME; settings: read-out: Drug metabolism; outline: as §4
[9] = Clearance in Sprague-Dawley rat at 2 mg/kg, iv; type: ADME, organism-based; parameters: dose 2 mg/kg, route intravenous; settings: in vivo
Outline: (§5)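 Fasted male Sprague–Dawley rats (n = 3) given 2 mg/kg iv. Vd and CL taken from the iv profile. T1/2 calculated as ln2·Vd/CL.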

[10] = Oral bioavailability in dog at 3 mg/kg; type: ADME, organism-based, Canis lupus familiaris; settings: in vivo
Outline: (§6)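 Fasted male rats dosed orally at 10 mg/kg, and male dogs at 3 mg/kg (n = 3). Tmax read from the oral profile. F calculated against the iv arm (rat 2 mg/kg, dog 0.5 mg/kg).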

[11] = Tmax in dog at 3 mg/kg, po; type: ADME, organism-based, Canis lupus familiaris; parameters: dose 3 mg/kg, route oral; settings: in vivo; outline: as §6
[12] = Volume of distribution in dog at 0.5 mg/kg, iv; type: ADME, organism-based, Canis lupus familiaris; parameters: dose 0.5 mg/kg, route intravenous; settings: in vivo; outline: as §3
[13] = target: T2, Orexin receptor type 2 (Rattus norvegicus) (UniProt P56719); test: Antagonist activity against rat OX2 receptor assessed as reduction in [Ala6,12]orexin-A-induced intracellular Ca2+ mobilization incubated for 30 mins by Fluo-4 AM dye based fluorescence assay; type: functional, cell-based; outline: as §2
T2 sequence (whole entry): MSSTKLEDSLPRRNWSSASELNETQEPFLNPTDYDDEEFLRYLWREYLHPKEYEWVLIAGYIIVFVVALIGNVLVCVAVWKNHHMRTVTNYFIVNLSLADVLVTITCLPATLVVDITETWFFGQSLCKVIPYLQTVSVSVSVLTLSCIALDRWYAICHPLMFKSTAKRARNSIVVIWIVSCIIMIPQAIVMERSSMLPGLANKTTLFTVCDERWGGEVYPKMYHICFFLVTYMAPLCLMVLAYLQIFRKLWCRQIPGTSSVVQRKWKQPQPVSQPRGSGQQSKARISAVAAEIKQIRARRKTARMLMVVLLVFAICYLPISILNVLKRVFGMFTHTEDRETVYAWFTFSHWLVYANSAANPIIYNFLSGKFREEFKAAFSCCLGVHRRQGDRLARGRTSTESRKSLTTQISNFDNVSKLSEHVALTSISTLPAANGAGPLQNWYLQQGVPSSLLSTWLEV

[14] = Drug excretion in rat urine; type: ADME; settings: read-out: Drug excretion
[15] = system: Rattus norvegicus; test: Toxicity in Sprague-Dawley rat assessed as effect on rotarod performance at 3 to 30 mg/kg, ip administered 30 mins prior to the test by rotarod test; settings: in vivo, 0.5 h
[16] = Ratio of drug level in brain to plasma in Sprague-Dawley rat at 10 mg/kg, po; settings: read-out: BPR
[17] = system: Rattus norvegicus; test: Sleep promoting effect in free moving Wistar rat with chronically implanted electrodes assessed as increase in duration of NREM sleep at 10 and 30 mg/kg, ip by polysomnogram recordings method; type: functional, organism-based; parameters: dose 30 mg/kg; outline: as §1
[18] = Tmax in Sprague-Dawley rat at 10 mg/kg, po; type: ADME, organism-based; parameters: dose 10 mg/kg, route oral; settings: in vivo; outline: as §6
[19] = Oral bioavailability in Sprague-Dawley rat at 10 mg/kg; type: ADME, organism-based; settings: in vivo; outline: as §6
[20] = Half life in Sprague-Dawley rat at 2 mg/kg, iv; type: ADME, organism-based; parameters: dose 2 mg/kg, route intravenous; settings: in vivo; outline: as §5
[21] = Volume of distribution in Sprague-Dawley rat at 2 mg/kg, iv; type: ADME, organism-based; parameters: dose 2 mg/kg, route intravenous; settings: in vivo; outline: as §5
[22] = Drug metabolism in human liver microsomes at 5 uM after 15 mins; type: ADME; settings: read-out: Drug metabolism; outline: as §4
[23] = Solubility in pH 6.8 phosphate buffer; type: physicochemical
Outline: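 Aqueous solubility measured in pH 6.8 phosphate buffer.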

[24] = Half life in dog at 0.5 mg/kg, iv; type: ADME, organism-based, Canis lupus familiaris; parameters: dose 0.5 mg/kg, route intravenous; settings: in vivo; outline: as §3
[25] = Ratio of drug level in CSF to plasma in Sprague-Dawley rat at 10 mg/kg, po
[26] = Cmax in free moving Wistar rat with chronically implanted electrodes 3 mg/kg, ip after 0.33 hrs; type: ADME, organism-based; parameters: dose 3 mg/kg, route intraperitoneal; settings: in vivo
[27] = Drug excretion in rat bile; type: ADME, tissue-based; settings: read-out: Drug excretion

Kb [2]: 5.08 nM
clearance [4]: 9.97 mL/min/kg
Activity [5]: 66%
metabolised at 0.25 h, 5 µM [6]: 7.3%
metabolised at 0.25 h, 5 µM [8]: 79.9%
clearance [9]: 66 mL/min/kg
bioavailability [10]: 80.2%
Tmax [11]: 40 min
Vd [12]: 0.745 L/kg
Kb [13]: 6.06 nM
dose excreted [14]: 0.4%
Kp [16]: 0.17
Tmax [18]: 50 min
bioavailability [19]: 14.9%
half-life [20]: 17.9 min
Vd [21]: 1.71 L/kg
metabolised at 0.25 h, 5 µM [22]: 24.1%
solubility [23]: 30.2 µg/mL (≈ 74.5 µM)
half-life [24]: 57.7 min
Kp [25]: 0.06
Cmax [26]: 728 nM
dose excreted [27]: 0.2%
SMILES: CCN(CCn1ccc(-c2ccc(F)cn2)n1)C(=O)c1ccccc1-n1nccn1
Activity [1]: inactive
Activity [3]: Dose-dependent effect
minimal effective dose [7]: 3 mg/kg
Activity [15]: Non-toxic
Activity [17]: Active
